Assay results collected from several papers.
Each line is one published result; the experiments were not run side by side. pEC50, pIC50: −log10 of the molar value. Converted amounts (≈) assume the structure as drawn.

| Structure (SMILES) | organism | test | test system | conditions | quantity | value |
| --- | --- | --- | --- | --- | --- | --- |
| Nc1cccc(-n2c(/C=C/c3ccc(F)cc3)nc3ccccc3c2=O)c1 | Enterococcus faecium | microbial growth, broth dilution | NCTC7171 | – | MIC | 128 µg/mL (≈ 358 µM) |
| O=c1cccc(C2CCCCC2)n1O | Candida albicans | microbial growth | ATCC90028 | – | MIC80 | 1.9 µM (≈ 0.367 µg/mL) |
| O=c1c2ccccc2nc(/C=C/c2ccc(F)cc2)n1-c1cccc([N+](=O)[O-])c1 | Enterococcus faecium | microbial growth, broth dilution | NCTC7171 | – | MIC | > 128 µg/mL |
| c1ccc2c(c1)CCc1ccccc1C2OCCN1CCNCC1 | Trypanosoma brucei | parasite growth | – | – | pEC50 | 5.03 |
| CN(C)C(=O)/C(C#N)=C/c1ccc(-c2nc3cnc4[nH]ccc4c3n2C2CCCCC2)o1 | Murine coronavirus | viral replication | – | 1 µM, 10 h | inhibition | 36% |
| COC(=O)c1cc(-c2cccc(NC(=O)Nc3ccccc3OC)c2)on1 | Mycobacteroides chelonae | microbial growth, broth dilution | ATCC35752 | 48 h | MIC | > 64 µg/mL |
| OC(Cn1cncn1)(Cn1cncn1)c1ccc(F)cc1F | Candida albicans | microbial killing | – | – | MFC | 40 µM (≈ 12.3 µg/mL) |
| COC(=O)c1cc(-c2cccc(NC(=S)Nc3ccc(C#N)cc3)c2)on1 | Mycobacteroides chelonae | microbial growth, broth dilution | ATCC35752 | 48 h | MIC | 64 µg/mL (≈ 169 µM) |
| N#Cc1ccc(/C=C/c2nc3ccccc3c(=O)n2-c2cc[nH]n2)cc1 | Enterococcus faecium | microbial growth, broth dilution | NCTC7171 | – | MIC | > 128 µg/mL |
| Cc1nc(N)sc1-c1ccnc(Nc2ccc(N3CCOCC3)cc2)n1 | Plasmodium berghei | parasite growth, luciferase | human | liver stage | pIC50 | 6.34 |
| COC(=O)c1cc(-c2cccc(NC(=S)Nc3cccc(Br)c3)c2)on1 | Mycobacteroides chelonae | microbial growth, broth dilution | ATCC35752 | 48 h | MIC | > 64 µg/mL |
| Cc1ccc(/C=C/c2nc3ccccc3c(=O)n2-c2cccc(O)c2)cc1 | Enterococcus faecium | microbial growth, broth dilution | NCTC7171 | – | MIC | > 128 µg/mL |
| COc1cccc(Cc2cc(C)cc(=O)n2O)c1 | Candida albicans | microbial growth | ATCC90028 | – | MIC80 | 2.3 µM (≈ 0.564 µg/mL) |
| O=c1c2ccccc2nc(/C=C/c2ccccc2)n1-c1cccc(O)c1 | Enterococcus faecium | microbial growth, broth dilution | NCTC7171 | – | MIC | 32 µg/mL (≈ 94 µM) |
| COC(=O)c1cc(-c2cccc(NC(=S)Nc3ccc(C)cc3)c2)on1 | Mycobacteroides chelonae | microbial growth, broth dilution | ATCC35752 | 48 h | MIC | > 64 µg/mL |
| O=C(N/N=C/c1ccc(O)c(O)c1)c1cc2ccccc2cc1O | Murine coronavirus | viral replication | – | – | pIC50 | 5.22 |
| COC(=O)c1cc(-c2cccc(NC(=O)Nc3ccc(Cl)cc3Cl)c2)on1 | Mycobacteroides chelonae | microbial growth, broth dilution | ATCC35752 | 48 h | MIC | > 64 µg/mL |
| O=c1c2ccccc2nc(/C=C/c2ccccc2F)n1-c1cccc(O)c1 | Enterococcus faecium | microbial growth, broth dilution | NCTC7171 | – | MIC | 32 µg/mL (≈ 89.3 µM) |
| COC(=O)c1cc(-c2cccc(NC(=O)Nc3cccc(Br)c3)c2)on1 | Mycobacteroides chelonae | microbial growth, broth dilution | ATCC35752 | 48 h | MIC | > 64 µg/mL |
| O=C(Nc1cccc(Cl)c1)Nc1ncc(CCNc2ncnc3ccsc23)s1 | Plasmodium berghei | parasite growth, luciferase | human | liver stage | pIC50 | 5.38 |
